Converted amounts (≈) assume the structure as drawn.
System: not listed separately
Assay: Oral absorption in beagle dog at 5 mg/kg, po by LC/MS/MS analysis
Type: ADME, organism-based, Canis lupus familiaris
Design: dose 5 mg/kg, route oral
Conditions: in vivo
Outline: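 Naive male beagle dogs were dosed once, orally at 5 mg/kg in EtOH/PEG 400/50 mM citrate buffer pH 4 (5/40/55), or intravenously at 0.5 mg/kg for reference. Plasma was sampled over 24 h and processed by acetonitrile precipitation. Bioavailability %F = AUC_po × Dose_iv / (AUC_iv × Dose_po).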

Structure (SMILES) | Fa
C[C@H](NP(=O)(OC[C@H]1O[C@@](C#N)(c2ccc3c(N)ncnn23)[C@](C)(O)[C@@H]1O)Oc1ccccc1)C(=O)OCC(C)(C)C (stereo partly drawn) | 13%
CCC(CC)COC(=O)[C@H](C)NP(=O)(OC[C@H]1O[C@@](C#N)(c2ccc3c(N)ncnn23)[C@](C)(O)[C@@H]1O)Oc1ccccc1 (stereo partly drawn) | 7.9%

System: not listed separately
Assay: AUC (0 to infinity) in jagular vein cannulated beagle dog at 0.5 mg/kg, iv by LC/MS/MS analysis
Type: ADME, organism-based, Canis lupus familiaris
Design: time infinity, dose 0.5 mg/kg, route intravenous
Conditions: plasma
Outline: (§1)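 Naive male beagle dogs got a single intravenous infusion of 0.5 mg/kg in EtOH/PEG 400/water 5/20/75, adjusted to pH 4 with HCl. EDTA-K3 blood was collected over 24 h and plasma isolated. Plasma was precipitated with acetonitrile to a final 60%, filtered, dried, reconstituted in 20% acetonitrile and analysed.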

Structure (SMILES) | AUC(0-inf)
C[C@H](NP(=O)(OC[C@H]1O[C@@](C#N)(c2ccc3c(N)ncnn23)[C@](C)(O)[C@@H]1O)Oc1ccccc1)C(=O)OCC(C)(C)C (stereo partly drawn) | 0.09 µM·h
CCC(CC)COC(=O)[C@H](C)NP(=O)(OC[C@H]1O[C@@](C#N)(c2ccc3c(N)ncnn23)[C@](C)(O)[C@@H]1O)Oc1ccccc1 (stereo partly drawn) | 0.02 µM·h

System: not listed separately
Assay: AUC (0 to infinity) in portal vein cannulated beagle dog at 0.5 mg/kg, iv by LC/MS/MS analysis
Type: ADME, organism-based, Canis lupus familiaris
Design: time infinity, dose 0.5 mg/kg, route intravenous
Conditions: plasma
Outline: as §1

Structure (SMILES) | AUC(0-inf)
C[C@H](NP(=O)(OC[C@H]1O[C@@](C#N)(c2ccc3c(N)ncnn23)[C@](C)(O)[C@@H]1O)Oc1ccccc1)C(=O)OCC(C)(C)C (stereo partly drawn) | 0.25 µM·h
CCC(CC)COC(=O)[C@H](C)NP(=O)(OC[C@H]1O[C@@](C#N)(c2ccc3c(N)ncnn23)[C@](C)(O)[C@@H]1O)Oc1ccccc1 (stereo partly drawn) | 0.21 µM·h

System: not listed separately
Assay: Oral bioavailability in golden syrian hamster at 5 mg/kg
Type: ADME, organism-based, Mesocricetus auratus
Conditions: in vivo

Structure (SMILES) | bioavailability
C[C@H](NP(=O)(OC[C@H]1O[C@@](C#N)(c2ccc3c(N)ncnn23)[C@](C)(O)[C@@H]1O)Oc1ccccc1)C(=O)OCC(C)(C)C (stereo partly drawn) | 5.6%
CCC(CC)COC(=O)[C@H](C)NP(=O)(OC[C@H]1O[C@@](C#N)(c2ccc3c(N)ncnn23)[C@](C)(O)[C@@H]1O)Oc1ccccc1 (stereo partly drawn) | 5.4%

System: Syrian golden hamster
Assay: Cmax in golden syrian hamster assessed as liver triphosphate level at 5 mg/kg, po by LC/MS/MS analysis
Type: ADME, organism-based, Mesocricetus auratus
Design: dose 5 mg/kg, route oral
Conditions: in vivo
Outline: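 Groups of 12 Golden Syrian hamsters were dosed orally at 5 mg-equiv/kg. Vehicle was EtOH/PEG400/water buffered with 50 mM pH 4 citrate at 2.5 mg-equiv/mL. Liver was homogenized in four volumes of ice-cold 0.1% KOH/67 mM EDTA in 70% MeOH containing 0.25 μM Cl-ATP, then centrifuged, dried and reconstituted in 1 mM ammonium phosphate pH 7.0. Triphosphate was measured by LC/MS/MS, with endogenous ATP checked for sample stability.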

Structure (SMILES) | Cmax
C[C@H](NP(=O)(OC[C@H]1O[C@@](C#N)(c2ccc3c(N)ncnn23)[C@](C)(O)[C@@H]1O)Oc1ccccc1)C(=O)OCC(C)(C)C (stereo partly drawn) | 1.44 µM
CCC(CC)COC(=O)[C@H](C)NP(=O)(OC[C@H]1O[C@@](C#N)(c2ccc3c(N)ncnn23)[C@](C)(O)[C@@H]1O)Oc1ccccc1 (stereo partly drawn) | 2.26 µM

System: Syrian golden hamster
Assay: Cmax in golden syrian hamster assessed as liver triphosphate level at 1 mg/kg, iv by LC/MS/MS analysis
Type: ADME, organism-based, Mesocricetus auratus
Design: dose 1 mg/kg, route intravenous
Conditions: in vivo
Outline: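 Golden Syrian hamsters in groups of 12, dosed iv at 1 mg-equiv/kg in EtOH/PEG400/water adjusted to pH 4 with HCl (0.5 mg-equiv/mL). Liver homogenised in ice-cold 70% MeOH with 0.1% KOH, 67 mM EDTA and 0.25 μM Cl-ATP internal standard, then centrifuged, dried and reconstituted. Triphosphate measured by LC/MS/MS; endogenous ATP checked for sample stability.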

Structure (SMILES) | Cmax
C[C@H](NP(=O)(OC[C@H]1O[C@@](C#N)(c2ccc3c(N)ncnn23)[C@](C)(O)[C@@H]1O)Oc1ccccc1)C(=O)OCC(C)(C)C (stereo partly drawn) | 5.18 µM
CCC(CC)COC(=O)[C@H](C)NP(=O)(OC[C@H]1O[C@@](C#N)(c2ccc3c(N)ncnn23)[C@](C)(O)[C@@H]1O)Oc1ccccc1 (stereo partly drawn) | 8.33 µM

System: not listed separately
Assay: Metabolic stability in human liver S9 fraction assessed as extraction at 2 uM after 90 mins by LC/MS/MS analysis
Type: ADME, subcellular
Conditions: read-out: Stability
Outline: (§2)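 Compound at 2 μM was incubated with human intestinal or hepatic S9 fraction plus NADPH and UDPGA for 90 min at 37 °C. Time-point samples were quenched in aqueous acetonitrile/methanol with internal standard and analysed by LC/MS/MS. Half-life came from an exponential first-order fit, and hepatic extraction was predicted from half-life using the well-stirred model.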

Structure (SMILES) | hepatic extraction ratio at 1.5 h, 2 µM
C[C@H](NP(=O)(OC[C@H]1O[C@@](C#N)(c2ccc3c(N)ncnn23)[C@](C)(O)[C@@H]1O)Oc1ccccc1)C(=O)OCC(C)(C)C (stereo partly drawn) | 0.94
CCC(CC)COC(=O)[C@H](C)NP(=O)(OC[C@H]1O[C@@](C#N)(c2ccc3c(N)ncnn23)[C@](C)(O)[C@@H]1O)Oc1ccccc1 (stereo partly drawn) | 0.97

System: not listed separately
Assay: Half life in human intestinal S9 fraction at 2 uM by LC/MS/MS analysis
Type: ADME, Intestine
Conditions: not given
Outline: as §2

Structure (SMILES) | half-life at 2 µM
C[C@H](NP(=O)(OC[C@H]1O[C@@](C#N)(c2ccc3c(N)ncnn23)[C@](C)(O)[C@@H]1O)Oc1ccccc1)C(=O)OCC(C)(C)C (stereo partly drawn) | 1.42 h
CCC(CC)COC(=O)[C@H](C)NP(=O)(OC[C@H]1O[C@@](C#N)(c2ccc3c(N)ncnn23)[C@](C)(O)[C@@H]1O)Oc1ccccc1 (stereo partly drawn) | 1.23 h

System: not listed separately
Assay: Permeability across basolateral to apical side in human Caco2 cells at 10 uM after 1 to 2 hrs by LC/MS/MS analysis
Type: ADME, cell-based
Conditions: Caco-2, read-out: permeability
Outline: (§3)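 Caco-2 monolayers were grown at least 21 days, and membrane integrity was checked by TEER after buffer equilibration. Test compound was dosed at 10 μM on the apical or basolateral side, in duplicate wells. Receiver samples at 1 and 2 h were precipitated with acetonitrile plus internal standard and run by LC/MS/MS.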

Structure (SMILES) | Papp B→A at 10 µM
C[C@H](NP(=O)(OC[C@H]1O[C@@](C#N)(c2ccc3c(N)ncnn23)[C@](C)(O)[C@@H]1O)Oc1ccccc1)C(=O)OCC(C)(C)C (stereo partly drawn) | 29.1 ×10⁻⁶ cm/s
CCC(CC)COC(=O)[C@H](C)NP(=O)(OC[C@H]1O[C@@](C#N)(c2ccc3c(N)ncnn23)[C@](C)(O)[C@@H]1O)Oc1ccccc1 (stereo partly drawn) | 7.2 ×10⁻⁶ cm/s

System: not listed separately
Assay: Permeability across apical to basolateral side in human Caco2 cells at 10 uM after 1 to 2 hrs by LC/MS/MS analysis
Type: ADME, cell-based
Conditions: Caco-2, read-out: permeability
Outline: as §3

Structure (SMILES) | Papp A→B at 10 µM
C[C@H](NP(=O)(OC[C@H]1O[C@@](C#N)(c2ccc3c(N)ncnn23)[C@](C)(O)[C@@H]1O)Oc1ccccc1)C(=O)OCC(C)(C)C (stereo partly drawn) | 0.69 ×10⁻⁶ cm/s
CCC(CC)COC(=O)[C@H](C)NP(=O)(OC[C@H]1O[C@@](C#N)(c2ccc3c(N)ncnn23)[C@](C)(O)[C@@H]1O)Oc1ccccc1 (stereo partly drawn) | 0.36 ×10⁻⁶ cm/s

System: not listed separately
Assay: Aqueous solubility of the compound in phosphate buffer at pH 7 by reverse-phase UPLC-UV method
Type: physicochemical
Conditions: not given
Outline: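 Excess solid was suspended in pH 7 phosphate buffer at ambient temperature, sonicated, then stirred for at least 2 h. After centrifugation, the supernatant was quantified by reverse-phase UPLC-UV.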

Structure (SMILES) | solubility
C[C@H](NP(=O)(OC[C@H]1O[C@@](C#N)(c2ccc3c(N)ncnn23)[C@](C)(O)[C@@H]1O)Oc1ccccc1)C(=O)OCC(C)(C)C (stereo partly drawn) | 115 µg/mL (≈ 191 µM)
CCC(CC)COC(=O)[C@H](C)NP(=O)(OC[C@H]1O[C@@](C#N)(c2ccc3c(N)ncnn23)[C@](C)(O)[C@@H]1O)Oc1ccccc1 (stereo partly drawn) | 1.8 µg/mL (≈ 2.92 µM)

System: not listed separately
Assay: Lipophilicity, log D of the compound by HPLC/UV method
Type: physicochemical
Conditions: not given
Outline: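 A 10 mM DMSO stock was diluted 1:100 into 1:1 acetonitrile/water, shaken 30 min, and analysed by HPLC/UV on a C18 column with 20 mM ammonium acetate/acetonitrile mobile phase.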

Structure (SMILES) | logD
C[C@H](NP(=O)(OC[C@H]1O[C@@](C#N)(c2ccc3c(N)ncnn23)[C@](C)(O)[C@@H]1O)Oc1ccccc1)C(=O)OCC(C)(C)C (stereo partly drawn) | 2.3
CCC(CC)COC(=O)[C@H](C)NP(=O)(OC[C@H]1O[C@@](C#N)(c2ccc3c(N)ncnn23)[C@](C)(O)[C@@H]1O)Oc1ccccc1 (stereo partly drawn) | 2.7

System: not listed separately
Assay: Cytotoxicity against human HuH7 cells after 3 days by fluorescence assay
Type: cell-based
Conditions: Huh-7 cells
Outline: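 Huh-7 HCV replicon cells were seeded at 2000 cells/well in medium without Geneticin. Compounds were added as ten-point 1:3 DMSO dilutions in quadruplicate (final DMSO 0.44%), with […] as the 100% cytotoxicity control. After 3 days at 37 °C, cells were washed and given 400 nM calcein AM for 30 min at RT, and fluorescence read at ex 490/em 520 nm. Signal was normalized to DMSO and puromycin wells, and CC50 taken from a four-parameter Hill fit.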

Structure (SMILES) | CC50 at 72 h
C[C@H](NP(=O)(OC[C@H]1O[C@@](C#N)(c2ccc3c(N)ncnn23)[C@](C)(O)[C@@H]1O)Oc1ccccc1)C(=O)OCC(C)(C)C (stereo partly drawn) | 85 µM
CCC(CC)COC(=O)[C@H](C)NP(=O)(OC[C@H]1O[C@@](C#N)(c2ccc3c(N)ncnn23)[C@](C)(O)[C@@H]1O)Oc1ccccc1 (stereo partly drawn) | 35 µM

System: Hepatitis C virus
Assay: Antiviral activity against HCV genotype 1b infected in human HuH7 cells assessed as inhibition of viral replication after 3 days by luminescence assay
Type: functional, organism-based, Hepacivirus hominis
Conditions: Huh-7, 72 h
Outline: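 Multiplex replicon assay carrying a renilla luciferase reporter, with stable GT1b, 1a and 2a replicons and chimeric 2b, 3a, 4a, 5a and 6a replicons. 2000 replicon cells/well in medium without Geneticin. Ten-step 1:3 serial dilutions, four replicates, 0.44% DMSO final. Incubated 3 days at 37 °C, 5% CO₂. Luminescence normalised to DMSO wells and to protease-inhibitor (ITMN-191) wells. EC50 from a four-parameter Hill fit.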

Structure (SMILES) | EC50
C[C@H](NP(=O)(OC[C@H]1O[C@@](C#N)(c2ccc3c(N)ncnn23)[C@](C)(O)[C@@H]1O)Oc1ccccc1)C(=O)OCC(C)(C)C (stereo partly drawn) | 0.18 µM
CCC(CC)COC(=O)[C@H](C)NP(=O)(OC[C@H]1O[C@@](C#N)(c2ccc3c(N)ncnn23)[C@](C)(O)[C@@H]1O)Oc1ccccc1 (stereo partly drawn) | 0.44 µM
